Experimental data published in ChEMBL document CHEMBL4602702, “Red-Emitting Dibenzodiazepinone Derivatives as Fluorescent Dualsteric Probes for the Muscarinic Acetylcholine M2 Receptor” (J Med Chem, 2020).
Active and inactive are the calls of the source. No cut-off for these calls is given here.

What was measured:
[1] = target: T1, Muscarinic acetylcholine receptor M2 (Homo sapiens, UniProt P08172); experiment: (§1) Antagonist activity at human muscarinic M2 receptor expressed in HEK293 cells co-expressing HA-Galphaq/i5 assessed as inhibition of carbachol-induced IP1 accumulation at 22 degree C pre-incubated for 180 mins followed by carbachol addition and further incubated at 37 degree C for 90 mins by HTRF assay; format: functional, cell-based
T1 sequence (P08172 whole entry): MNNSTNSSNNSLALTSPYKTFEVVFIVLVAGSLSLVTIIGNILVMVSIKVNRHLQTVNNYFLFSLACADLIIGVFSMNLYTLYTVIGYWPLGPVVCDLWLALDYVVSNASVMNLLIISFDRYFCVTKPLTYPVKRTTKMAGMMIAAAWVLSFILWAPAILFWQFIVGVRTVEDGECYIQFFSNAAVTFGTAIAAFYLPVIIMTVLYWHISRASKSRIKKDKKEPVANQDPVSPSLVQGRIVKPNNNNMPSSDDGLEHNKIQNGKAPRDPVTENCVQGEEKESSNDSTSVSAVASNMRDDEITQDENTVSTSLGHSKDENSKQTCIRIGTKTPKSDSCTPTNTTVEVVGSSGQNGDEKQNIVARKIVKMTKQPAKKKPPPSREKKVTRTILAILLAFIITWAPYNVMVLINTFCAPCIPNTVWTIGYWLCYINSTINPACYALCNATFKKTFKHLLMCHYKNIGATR
Procedure, shortened: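 HEK-hM2-Gαqi5-HA cells (transient transfection) preincubated with antagonist at 22 °C for 180 min, then carbachol 0.3 μM (≈EC80) added and incubation continued at 37 °C for 90 min. Readout is inhibition of IP1 accumulation as pIC50, mean ± SEM of n independent experiments, each in duplicate.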

[2] = target: Muscarinic acetylcholine receptor M3 (Homo sapiens, UniProt P20309); experiment: Displacement of [3H]-NMS from human muscarinic M3 receptor stably expressed in CHO-K9 cells by radioligand competitive binding assay; format: cell-based
Procedure, shortened: (§2)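 Equilibrium competition binding at live CHO-hMxR cells with [3H]NMS at M1 0.2, M2 0.2, M3 0.2, M4 0.1, M5 0.3 nM. […] Four-parameter logistic fit converted to pKi; at least three experiments in triplicate (some two).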

[3] = target: T2, Muscarinic acetylcholine receptor M2 (Homo sapiens) (UniProt P08172); experiment: Competitive binding affinity to human muscarinic M2 receptor expressed in CHO-K9 cells assessed as rightward shift of saturation isotherm resulting in Schild regression in presence of increasing concentration of W84 by Schild-like analysis; format: cell-based
T2 sequence (whole entry): T1 sequence (P08172 whole entry)
Procedure, shortened: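 High-content imaging saturation binding of fluorescent ligand at intact CHO-hM2R cells in the presence of increasing concentrations of the allosteric modulator W84. Rightward shifts (ΔpKd) plotted as log(r−1) vs log[modulator], with r = 10^ΔpKd. Three independent experiments in triplicate.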

[4] = target: T3, Muscarinic acetylcholine receptor M4 (Homo sapiens, UniProt P08173); experiment: as §1, with “M4” for “M2”; format: functional, cell-based
T3 sequence (P08173 whole entry): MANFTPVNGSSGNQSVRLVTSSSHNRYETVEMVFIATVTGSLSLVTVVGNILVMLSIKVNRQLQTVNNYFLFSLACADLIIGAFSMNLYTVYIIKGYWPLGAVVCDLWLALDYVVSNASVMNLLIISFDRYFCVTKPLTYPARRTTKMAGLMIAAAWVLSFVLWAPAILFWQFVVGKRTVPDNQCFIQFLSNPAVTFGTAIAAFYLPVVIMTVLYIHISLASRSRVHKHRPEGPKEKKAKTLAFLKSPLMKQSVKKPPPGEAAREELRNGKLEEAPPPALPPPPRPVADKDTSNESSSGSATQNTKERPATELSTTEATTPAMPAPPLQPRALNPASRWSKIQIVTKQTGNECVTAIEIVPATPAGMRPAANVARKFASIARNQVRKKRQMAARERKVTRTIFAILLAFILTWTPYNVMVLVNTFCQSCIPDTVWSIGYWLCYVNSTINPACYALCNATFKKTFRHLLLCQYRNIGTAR

[5] = Chemical stability of compound in PBS buffer assessed as retention time at pH 7.4 and 22 degree C measured up to 48 hrs by RP-HPLC analysis; format: physicochemical; settings: pH 7.4, 48 h
Procedure, shortened: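 Fluorescent ligand stability checked in PBS pH 7.4 over 48 h by RP-HPLC on a C18 column with an aqueous TFA/acetonitrile gradient, oven at 25 °C, detection at 220 nm.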

[6] = target: T2, Muscarinic acetylcholine receptor M2 (Homo sapiens); experiment: Binding affinity to human muscarinic M2 receptor expressed in CHO-K9 cells assessed as association rate constant at 22 +/- 1 degree C incubated under shaking condition in dark for 1 to 300 mins by flow cytometric saturation binding study; format: cell-based
[7] = target: T2, Muscarinic acetylcholine receptor M2 (Homo sapiens); experiment: Agonist activity at human muscarinic M2 receptor expressed in HEK293 cells co-expressing HA-Galphaq/i5 assessed as induction of Galphaq/i5-mediated IP1 accumulation by HTRF assay; format: functional, cell-based
Procedure, shortened: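 HEK-293 cells transiently co-transfected with hM2R and hybrid Gαqi5-HA, run in agonist mode at 37 °C; IP1 accumulation measured. Carbachol control from 14 independent experiments in duplicate; test ligands from three or four independent experiments in duplicate.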

[8] = target: T1, Muscarinic acetylcholine receptor M2; experiment: Displacement of [3H]-NMS from human muscarinic M2 receptor stably expressed in CHO-K9 cells by radioligand competitive binding assay; format: cell-based; procedure, shortened: as §2
[9] = target: T4, Muscarinic acetylcholine receptor M5 (Homo sapiens, UniProt P08912); experiment: Displacement of [3H]-NMS from human muscarinic M5 receptor stably expressed in CHO-K9 cells by radioligand competitive binding assay; format: cell-based; procedure, shortened: as §2
T4 sequence (P08912 whole entry): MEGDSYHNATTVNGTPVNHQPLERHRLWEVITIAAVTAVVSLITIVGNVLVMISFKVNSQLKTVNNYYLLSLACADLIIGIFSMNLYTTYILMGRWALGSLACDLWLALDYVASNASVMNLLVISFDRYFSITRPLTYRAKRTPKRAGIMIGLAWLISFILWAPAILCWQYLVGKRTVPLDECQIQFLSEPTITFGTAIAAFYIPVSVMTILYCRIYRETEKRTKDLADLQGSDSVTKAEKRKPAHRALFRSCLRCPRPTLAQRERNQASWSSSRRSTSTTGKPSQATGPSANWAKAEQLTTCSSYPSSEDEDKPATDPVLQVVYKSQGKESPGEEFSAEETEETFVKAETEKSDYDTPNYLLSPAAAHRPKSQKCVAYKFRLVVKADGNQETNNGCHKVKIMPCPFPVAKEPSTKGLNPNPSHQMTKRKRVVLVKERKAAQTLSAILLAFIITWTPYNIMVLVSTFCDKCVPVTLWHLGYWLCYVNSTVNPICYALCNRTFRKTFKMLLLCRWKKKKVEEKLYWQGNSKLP

[10] = target: T1, Muscarinic acetylcholine receptor M2; experiment: Binding affinity to human muscarinic M2 receptor expressed in […] cells incubated in dark at 22 degree C for 2 hrs by FACSCalibur flow cytometric saturation binding study; format: cell-based
[11] = target: T1, Muscarinic acetylcholine receptor M2; experiment: Antagonist activity at human muscarinic M2 receptor expressed in HEK293 cells co-expressing HA-Galphaq/i5 assessed as inhibition of carbachol-induced IP1 accumulation at 37 degree C pre-incubated for 30 mins followed by carbachol addition and measured after 60 mins by HTRF assay; format: functional, cell-based

Sequence of Muscarinic acetylcholine receptor M3 (P20309 whole entry): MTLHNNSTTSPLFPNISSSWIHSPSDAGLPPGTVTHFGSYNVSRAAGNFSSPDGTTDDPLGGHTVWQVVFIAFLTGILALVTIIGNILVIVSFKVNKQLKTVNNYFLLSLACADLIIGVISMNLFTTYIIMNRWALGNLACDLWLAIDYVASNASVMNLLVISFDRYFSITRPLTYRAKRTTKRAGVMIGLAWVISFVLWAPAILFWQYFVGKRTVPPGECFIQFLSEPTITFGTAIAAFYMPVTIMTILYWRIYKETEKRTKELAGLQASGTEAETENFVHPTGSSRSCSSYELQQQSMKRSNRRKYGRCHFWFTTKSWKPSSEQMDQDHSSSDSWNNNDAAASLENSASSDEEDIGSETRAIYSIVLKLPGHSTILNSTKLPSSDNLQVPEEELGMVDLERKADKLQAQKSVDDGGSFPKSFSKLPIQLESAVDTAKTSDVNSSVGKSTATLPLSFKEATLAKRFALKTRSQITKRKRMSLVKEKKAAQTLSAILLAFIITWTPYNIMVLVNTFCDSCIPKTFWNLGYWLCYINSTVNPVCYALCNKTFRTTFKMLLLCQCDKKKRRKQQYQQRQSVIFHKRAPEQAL

Row | IC50 [1] | Ki [2] | Activity [3] | IC50 [4] | Retention_time [5] | K [6] | Activity [7] | Ki [8] | Ki [9] | Kd ([10]; read-out: Kd) | Kd ([10]; read-out: pKd (converted)) | IC50 [11] | SMILES
1 | 17.4 nM | 75.9 nM | Active | 37.2 nM | 10.4 min | 81700 M⁻¹ s⁻¹ | inactive | 0.631 nM | 407 nM | 3.2 nM | 3.09 nM | 24 nM | CC1(C)C(/C=C/C=C/C=C2/N(CCCCCC(=O)NCc3cc(C(=O)NCCNC(=O)CCc4cn(CCCCC5CCN(CC(=O)N6c7ccccc7NC(=O)c7ccccc76)CC5)cn4)cc(C(=O)NCCNC(=O)CCc4cn(CCCCC5CCN(CC(=O)N6c7ccccc7NC(=O)c7ccccc76)CC5)cn4)c3)c3ccc(S(=O)(=O)O)cc3C2(C)C)=[N+](CCCCS(=O)(=O)[O-])c2ccccc21.O=C(O)C(F)(F)F.O=C(O)C(F)(F)F.O=C(O)C(F)(F)F
2 | 38.9 nM | 81.3 nM | Active | 102 nM | 18.2 min | 158000 M⁻¹ s⁻¹ | inactive | 0.525 nM | 135 nM | 0.8 nM | 0.891 nM | 224 nM | CC1(C)C(/C=C/C=C/C=C2/N(CCCCCC(=O)NCCN3CCN(CCCCC4CCN(CC(=O)N5c6ccccc6NC(=O)c6ccccc65)CC4)CC3)c3ccc(S(=O)(=O)O)cc3C2(C)C)=[N+](CCCCS(=O)(=O)[O-])c2ccccc21.O=C(O)C(F)(F)F.O=C(O)C(F)(F)F
3 | 57.5 nM | 155 nM | Active | 138 nM | 10.3 min | 61700 M⁻¹ s⁻¹ | inactive | 0.794 nM | 166 nM | 4.1 nM | 4.47 nM | 355 nM | CC1(C)C(/C=C/C=C/C=C2/N(CCCCCC(=O)NCCNC(=O)CCc3cn(CCCCC4CCN(CC(=O)N5c6ccccc6NC(=O)c6ccccc65)CC4)cn3)c3ccc(S(=O)(=O)O)cc3C2(C)C)=[N+](CCCCS(=O)(=O)[O-])c2ccccc21.O=C(O)C(F)(F)F
